This note sets out measurements from publication PMC9720105 (Redox Biology, 2022).

Experiment [1] concerns the target recombinant KEAP1-Kelch domain (Homo sapiens, UniProt Q14145). Description: biochemical. It counts as binding. The following applies: for reduction in KEAP1 binding affinity compared to inhibitor 2: HTRF biochemical assay. A general note: Time-resolved FRET reads energy transfer from a long-lived donor to a nearby acceptor.
Experiment [2] deals with NRF2 downstream targets, NQO1 and HO-1. Description: NQO1 and HO-1 protein levels in HEK293T and HCA7 cell lines. It is filed as cell-based. Conditions: 48 h. The procedure, abridged: (§1)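 HEK293T, HCA7 and A549 cells were grown in DMEM with 10% FBS and pen/strep; BEAS-2B in LHC-9 with pen/strep; all at 37 °C, 10% CO₂. Cells were exposed to test compound for 48 h, lysed, run on 4–12% SDS-PAGE and transferred to nitrocellulose. Blocking was 5% skim milk for 1 h at RT. Probes were anti-KEAP1, CRBN, NQO1 or HO-1, with HRP anti-β-actin loading control and HRP secondaries. Blots represent 3 independent experiments.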

The next experiment addresses KEAP1 in HEK293T cells (Homo sapiens, UniProt Q14145). Description: KEAP1 degradation in HEK293T cells. It counts as cell-based. The following applies: HEK293T cells; for KEAP1 degradation / expression: 48 h; for KEAP1 degradation efficiency: three lower concentrations, 5 and 24 h.
Another experiment has as its target KEAP1 in HCA7 cells (Homo sapiens, UniProt Q14145). Briefly: KEAP1 degradation in HCA7 cells. It is filed as cell-based. The following applies: 48 h. Summed up:
as §1

KEAP1 in HEK293T cells, sequence (Q14145 whole entry): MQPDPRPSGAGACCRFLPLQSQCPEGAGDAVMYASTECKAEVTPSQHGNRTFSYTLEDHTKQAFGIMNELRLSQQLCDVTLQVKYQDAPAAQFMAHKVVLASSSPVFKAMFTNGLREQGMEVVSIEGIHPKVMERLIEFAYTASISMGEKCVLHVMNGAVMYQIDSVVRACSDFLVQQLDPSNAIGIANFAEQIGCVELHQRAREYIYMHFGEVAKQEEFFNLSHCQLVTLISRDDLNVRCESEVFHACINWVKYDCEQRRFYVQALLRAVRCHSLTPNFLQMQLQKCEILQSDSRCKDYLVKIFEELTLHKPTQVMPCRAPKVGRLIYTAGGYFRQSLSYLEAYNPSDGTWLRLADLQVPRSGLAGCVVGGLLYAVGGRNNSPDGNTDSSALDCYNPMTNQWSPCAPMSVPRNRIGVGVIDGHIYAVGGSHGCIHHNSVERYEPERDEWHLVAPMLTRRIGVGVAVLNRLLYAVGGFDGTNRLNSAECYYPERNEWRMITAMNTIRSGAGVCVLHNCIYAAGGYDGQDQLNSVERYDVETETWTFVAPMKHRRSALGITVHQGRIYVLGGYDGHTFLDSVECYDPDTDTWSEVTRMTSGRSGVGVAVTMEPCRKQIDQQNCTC
recombinant KEAP1-Kelch domain, sequence (Q14145 312-624): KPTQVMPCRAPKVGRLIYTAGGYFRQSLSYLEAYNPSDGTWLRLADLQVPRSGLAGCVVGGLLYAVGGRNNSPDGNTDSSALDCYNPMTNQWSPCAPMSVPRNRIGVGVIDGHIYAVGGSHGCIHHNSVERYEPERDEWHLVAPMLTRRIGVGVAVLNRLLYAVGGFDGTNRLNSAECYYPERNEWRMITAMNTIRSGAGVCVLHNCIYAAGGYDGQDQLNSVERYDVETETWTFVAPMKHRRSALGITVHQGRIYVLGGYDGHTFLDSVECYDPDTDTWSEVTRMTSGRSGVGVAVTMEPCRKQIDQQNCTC
KEAP1 in HCA7 cells, sequence (Q14145 whole entry): as the sequence (Q14145 whole entry) above

The IC50 is the concentration that gives 50% inhibition. Take `Cc1ccc(C(CC(=O)O)c2cc(OCCCCCNC(=O)COc3cccc4c3C(=O)N(C3CCC(=O)NC3=O)C4=O)c3c(c2)nnn3C)cc1CN1C[C@@H](C)Oc2ccccc2S1(=O)=O` (stereo partly drawn) [Compound 9, 3-(7-((5-(2-((2-(2,6-Dioxopiperidin-3-yl)-1,3-dioxoisoindolin-4-yl)oxy)acetamido)pentyl)oxy)-1-methyl-1H-benzo[d][1,2,3]triazol-5-yl)-3-(4-methyl-3-(((R)-4-methyl-1,1-dioxido-3,4-dihydro-2H-benzo[b][1,4,5]oxathiazepin-2-yl)methyl)phenyl)propanoic acid]: in experiment [1], the IC50 is 86 nM.

In the case of `Cc1ccc(C(CC(=O)O)c2cc(OCCCCCCCNc3cccc4c3C(=O)N(C3CCC(=O)N(C)C3=O)C4=O)c3c(c2)nnn3C)cc1CN1C[C@@H](C)Oc2ccccc2S1(=O)=O` (stereo partly drawn) [Compound 15, 3-(4-Methyl-3-(((R)-4-methyl-1,1-dioxido-3,4-dihydro-2H-benzo[b][1,4,5]oxathiazepin-2-yl)methyl)phenyl)-3-(1-methyl-7-((7-((2-(1-methyl-2,6-dioxopiperidin-3-yl)-1,3-dioxoisoindolin-4-yl)amino)heptyl)oxy)-1H-benzo[d][1,2,3]triazol-5-yl)propanoic acid], in experiment [2], the HO-1 protein expression entry is given as “but not HO-1” and the NQO1 protein expression result is on record as “upregulated”.

Turning to `Cc1ccc(C(CC(=O)O)c2cc(OCCNC(=O)COc3cccc4c3C(=O)N(C3CCC(=O)NC3=O)C4=O)c3c(c2)nnn3C)cc1CN1C[C@@H](C)Oc2ccccc2S1(=O)=O` (stereo partly drawn) [Compound 6, 3-(7-(2-(2-((2-(2,6-Dioxopiperidin-3-yl)-1,3-dioxoisoindolin-4-yl)oxy)acetamido)ethoxy)-1-methyl-1H-benzo[d][1,2,3]triazol-5-yl)-3-(4-methyl-3-(((R)-4-methyl-1,1-dioxido-3,4-dihydro-2H-benzo[b][1,4,5]oxathiazepin-2-yl)methyl)phenyl)propanoic acid], the concentration for half-maximal inhibition (IC50) in experiment [1] was found to be 147 nM.

For `Cc1ccc(C(CC(=O)O)c2cc(OCCOCCOCCNC(=O)COc3cccc4c3C(=O)N(C3CCC(=O)NC3=O)C4=O)c3c(c2)nnn3C)cc1CN1C[C@@H](C)Oc2ccccc2S1(=O)=O` (stereo partly drawn) [Compound 12, 3-(7-(2-(2-(2-(2-((2-(2,6-Dioxopiperidin-3-yl)-1,3-dioxoisoindolin-4-yl)oxy)acetamido)ethoxy)ethoxy)ethoxy)-1-methyl-1H-benzo[d][1,2,3]triazol-5-yl)-3-(4-methyl-3-(((R)-4-methyl-1,1-dioxido-3,4-dihydro-2H-benzo[b][1,4,5]oxathiazepin-2-yl)methyl)phenyl)propanoic acid], in experiment [1], the IC50 was 563 nM and the “reduction in KEAP1 binding affinity compared to inhibitor 2” value (“reduction … to inhibitor 2” for short) is listed as “greater than 3 fold”.

As for `Cc1ccc(C(CC(=O)OC(C)(C)C)c2cc(OCCCCCCCNc3cccc4c3C(=O)N(C3CCC(=O)NC3=O)C4=O)c3c(c2)nnn3C)cc1CN1C[C@@H](C)Oc2ccccc2S1(=O)=O` (stereo partly drawn) [Compound 16, tert-Butyl 3-(7-((7-((2-(2,6-Dioxopiperidin-3-yl)-1,3-dioxoisoindolin-4-yl)amino)heptyl)oxy)-1-methyl-1H-benzo[d][1,2,3]triazol-5-yl)-3-(4-methyl-3-(((R)-4-methyl-1,1-dioxido-3,4-dihydro-2H-benzo[b][1,4,5]oxathiazepin-2-yl)methyl)phenyl)propanoate], the “KEAP1 degradation / expression” value at KEAP1 in HEK293T cells was “no impact”. Further, the “KEAP1 degradation / expression” value on KEAP1 in HCA7 cells is given as “no impact”. In experiment [2], the HO-1 protein expression result is reported as “no impact” and the NQO1 protein expression result is “no impact”.

As to `C[S+]([O-])CCCCN=C=S` (stereo not drawn) [sulforaphane, reference compound], in experiment [2], the HO-1 protein expression entry is given as “but not HO-1” and the NQO1 protein expression result is reported as “upregulated”.

On to `COc1cc(C(CC(=O)OC(C)(C)C)c2ccc(C)c(CN3C[C@@H](C)Oc4ccccc4S3(=O)=O)c2)cc2nnn(C)c12` (stereo partly drawn) [Compound 17, tert-Butyl 3-(7-methoxy-1-methyl-1H-benzo[d][1,2,3]triazol-5-yl)-3-(4-methyl-3-(((R)-4-methyl-1,1-dioxido-3,4-dihydro-2H-benzo[b][1,4,5]oxathiazepin-2-yl)methyl)phenyl)propanoate], for which the “KEAP1 degradation / expression” value on KEAP1 in HEK293T cells is recorded as “no impact”. Besides, the “KEAP1 degradation / expression” value on KEAP1 in HCA7 cells was “no impact”. Moreover, in experiment [2], the HO-1 protein expression result is “no impact” and the NQO1 protein expression entry was “no impact”.

In the case of `Cc1ccc(C(CC(=O)O)c2cc(OCCCCNC(=O)COc3cccc4c3C(=O)N(C3CCC(=O)NC3=O)C4=O)c3c(c2)nnn3C)cc1CN1C[C@@H](C)Oc2ccccc2S1(=O)=O` (stereo partly drawn) [Compound 8, 3-(7-(4-(2-((2-(2,6-Dioxopiperidin-3-yl)-1,3-dioxoisoindolin-4-yl)oxy)acetamido)butoxy)-1-methyl-1H-benzo[d][1,2,3]triazol-5-yl)-3-(4-methyl-3-(((R)-4-methyl-1,1-dioxido-3,4-dihydro-2H-benzo[b][1,4,5]oxathiazepin-2-yl)methyl)phenyl)propanoic acid], the IC50 in experiment [1] is 66 nM. At KEAP1 in HEK293T cells (48 h and 72 h, comparison of 8 and 14), the “KEAP1 degradation at longer time points” value is “less effective at longer time points of 48 h and 72 h”. In addition, at KEAP1 in HEK293T cells, the KEAP1 degradation efficiency result was “most efficient at degrading KEAP1”.

On to `Cc1ccc(C(CC(=O)O)c2cc(OCCNc3cccc4c3C(=O)N(C3CCC(=O)NC3=O)C4=O)c3c(c2)nnn3C)cc1CN1C[C@@H](C)Oc2ccccc2S1(=O)=O` (stereo partly drawn) [Compound 3, 3-(7-(2-((2-(2,6-Dioxopiperidin-3-yl)-1,3-dioxoisoindolin-4-yl)amino)ethoxy)-1-methyl-1H-benzo[d][1,2,3]triazol-5-yl)-3-(4-methyl-3-(((R)-4-methyl-1,1-dioxido-3,4-dihydro-2H-benzo[b][1,4,5]oxathiazepin-2-yl)methyl)phenyl)propanoic acid], for which, in experiment [1], the concentration for half-maximal inhibition (IC50) came to 150 nM.

On to `Cc1ccc(C(CC(=O)O)c2cc(OC(=O)CCCOc3cccc4c3C(=O)N(C3CCC(=O)NC3=O)C4=O)c3c(c2)nnn3C)cc1CN1C[C@@H](C)Oc2ccccc2S1(=O)=O` (stereo partly drawn) [Compound 5, 3-(7-((4-((2-(2,6-Dioxopiperidin-3-yl)-1,3-dioxoisoindolin-4-yl)oxy)butanoyl)oxy)-1-methyl-1H-benzo[d][1,2,3]triazol-5-yl)-3-(4-methyl-3-(((R)-4-methyl-1,1-dioxido-3,4-dihydro-2H-benzo[b][1,4,5]oxathiazepin-2-yl)methyl)phenyl)propanoic acid], for which the “reduction … to inhibitor 2” value in experiment [1] is reported as “greater than 3 fold”.

With `Cc1ccc(C(CC(=O)O)c2cc(OCCCNC(=O)COc3cccc4c3C(=O)N(C3CCC(=O)NC3=O)C4=O)c3c(c2)nnn3C)cc1CN1C[C@@H](C)Oc2ccccc2S1(=O)=O` (stereo partly drawn) [Compound 7, 3-(7-(3-(2-((2-(2,6-Dioxopiperidin-3-yl)-1,3-dioxoisoindolin-4-yl)oxy)acetamido)propoxy)-1-methyl-1H-benzo[d][1,2,3]triazol-5-yl)-3-(4-methyl-3-(((R)-4-methyl-1,1-dioxido-3,4-dihydro-2H-benzo[b][1,4,5]oxathiazepin-2-yl)methyl)phenyl)propanoic acid], in experiment [1], the 50% inhibitory concentration (IC50) turned out to be 143 nM.

Consider `Cc1ccc(C(CC(=O)O)c2cc(OCCOCCOCCNc3cccc4c3C(=O)N(C3CCC(=O)NC3=O)C4=O)c3c(c2)nnn3C)cc1CN1C[C@@H](C)Oc2ccccc2S1(=O)=O` (stereo partly drawn) [Compound 11, 3-(7-(2-(2-(2-((2-(2,6-Dioxopiperidin-3-yl)-1,3-dioxoisoindolin-4-yl)amino)ethoxy)ethoxy)ethoxy)-1-methyl-1H-benzo[d][1,2,3]triazol-5-yl)-3-(4-methyl-3-(((R)-4-methyl-1,1-dioxido-3,4-dihydro-2H-benzo[b][1,4,5]oxathiazepin-2-yl)methyl)phenyl)propanoic acid], for which the IC50 in experiment [1] stood at 120 nM.

Take `Cc1ccc(C(CC(=O)O)c2cc(OCCCCCCNC(=O)COc3cccc4c3C(=O)N(C3CCC(=O)NC3=O)C4=O)c3c(c2)nnn3C)cc1CN1C[C@@H](C)Oc2ccccc2S1(=O)=O` (stereo partly drawn) [Compound 10, 3-(7-((6-(2-((2-(2,6-Dioxopiperidin-3-yl)-1,3-dioxoisoindolin-4-yl)oxy)acetamido)hexyl)oxy)-1-methyl-1H-benzo[d][1,2,3]triazol-5-yl)-3-(4-methyl-3-(((R)-4-methyl-1,1-dioxido-3,4-dihydro-2H-benzo[b][1,4,5]oxathiazepin-2-yl)methyl)phenyl)propanoic acid]: the IC50 in experiment [1] was 127 nM. Also, the KEAP1 degradation efficiency entry at KEAP1 in HEK293T cells is listed as “most efficient at degrading KEAP1”.

`Cc1ccc(C(CC(=O)O)c2cc(OCCCNc3cccc4c3C(=O)N(C3CCC(=O)NC3=O)C4=O)c3c(c2)nnn3C)cc1CN1C[C@@H](C)Oc2ccccc2S1(=O)=O` (stereo partly drawn) [Compound 4, 3-(7-(3-((2-(2,6-Dioxopiperidin-3-yl)-1,3-dioxoisoindolin-4-yl)amino)propoxy)-1-methyl-1H-benzo[d][1,2,3]triazol-5-yl)-3-(4-methyl-3-(((R)-4-methyl-1,1-dioxido-3,4-dihydro-2H-benzo[b][1,4,5]oxathiazepin-2-yl)methyl)phenyl)propanoic acid]: in experiment [1], the IC50 was found to be 267 nM and the “reduction … to inhibitor 2” value is “greater than 3 fold”.
